The campaign covered roughly 2,500 compounds. About 1,200 (48%) were called active. The set was probably picked from earlier hits. This is one part of the list. Values without a mark were called inactive.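 Rule for the calls: active = mean activation above the low control average plus 3 SD, as set in the primary screen (cut at about 12% in these data); inactive = the rest.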
Each compound was assayed against Troponin I, cardiac muscle (Homo sapiens) + Troponin T, cardiac muscle (Homo sapiens) + Troponin C, slow skeletal and cardiac muscles (Homo sapiens) (UniProt P19429+P45379+P63316) (assay: calcium sensitizers of cardiac thin filaments – biochemical, IANBD-TnC fluorescence, triplicate, confirmation (AID 504383;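 note: 0% = DMSO at 0.472 mM calcium and 100% = DMSO at 2.9 mM calcium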)). Conditions: IANBD-labeled cardiac RTF, Ca2+ sensitivity fluorescence; at 7.2 µM; active compounds read high; scaled from EC20 to saturating calcium; tested at EC20 calcium, 0.472 mM.
How it was run: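 material = labelled regulated thin filaments | probe or stimulus = Ca2+ 0.472 mM, EC20 level | dosing = single nominal compound dose of 7.2 µM | schedule = 15 min at 25 °C | signal = fluorescence intensity of labelled filaments | evaluation = fluorescence gain scaled between EC20 and EC100 calcium controls | benchmarks = low control EC20 calcium, high control EC100 calcium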
`CCOC(=O)c1c(C#N)c(SCC(=O)Nc2ccc(OC)cc2)nc2c1CN(CC)CC2` was tested, and the activation was 78.6% (active). In the case of `Cc1nc2c(C#N)cnn2c2c1CCN(Cc1ccccc1)N2C`, the activation was 389% (active). In the case of `O=C(CCC1CCCN(C(=O)c2ccncc2)C1)NCc1ccc(F)c(F)c1` (stereo unspecified), the activation was 3.6%. `CCc1ccc(C2C(C#N)=C(N)SC(N)=C2C#N)s1` showed an activation of 9.19%. `CC(C)c1ccc(OCC(=O)NC(Cc2c[nH]c3ccccc23)C(=O)O)cc1` (stereo unspecified) gave an activation of 4.54%. `COC(=O)C1CCN(C(=O)CN2C(=O)c3ccccc3S2(=O)=O)CC1` was tested, and the activation was 2170% (active). For `NC(=O)CC(NC(=O)c1ccc(Br)cc1)c1ccc(N2CCN(c3ccc(F)cc3)CC2)c([N+](=O)[O-])c1` (stereo unspecified), the activation was 42.4% (active). `CC(C)CN1CCN(Cc2cccn2-c2ccc(Cl)cn2)CC1CCO` (stereo unspecified) was tested, and the activation was 155% (active). For `O=C1S/C(=C\c2ccc(N3CCOCC3)o2)C(=O)N1c1ccccc1`, the activation was 62.9% (active). `CCC(CO)[n+]1c(C)cc(/C=C2\Sc3ccccc3N2Cc2ccccc2)cc1C` (stereo unspecified) gave an activation of 3.94%. For `Cc1ccc(N2C3=C(C(=O)CC(C)(C)C3)C(c3cn(C)nc3C)C3=C2CC(C)(C)CC3=O)cc1`, the activation was 35.1% (active). With `Cc1ccc(C(=O)NN2C(=O)/C(=C/c3cn(C)c4ccccc34)SC2=S)cc1` the activation was 19.4% (active). Compound `O=C(NCCc1ccccc1)C1CCN(c2ncccn2)CC1` has an activation of 2.88%. With `COc1ccc(N(C)S(=O)(=O)c2ccc(Cl)c(C(=O)NCCc3ccc(Cl)cc3)c2)cc1` the activation was 89% (active). With `O=C(CN1C(=O)c2ccccc2C1=O)N1CCN=C1c1ccccc1` the activation was 70.2% (active). `O=C1NC(=S)S/C1=C/c1ccc(N2CCOCC2)o1` was tested, and the activation was 18.5% (active). In the case of `Cc1ccc([N+](=O)[O-])c(OCCCN2C(=O)NC(C)(C)C2=O)c1`, the activation was 11%. `O=C(N/N=C/c1cccc([N+](=O)[O-])c1)c1cnccn1` was tested, and the activation was 3.15%. For `CCOC(=O)/C(C#N)=C(C)/C=C1\Sc2ccccc2N1CC`, the activation was 11.9% (active). For `CN(C)c1ccc(/C=C(/C#N)C(=O)NCc2ccccc2)o1`, the activation was 12.4% (active). With `COc1ccc(-n2nc3c(N4CCC(C(=O)N5CCC(C)CC5)CC4)nnc(C)c3c2C)cc1` the activation was 2.83%. `COC(=O)C1C2CC3c4[nH]c5cc(OC)ccc5c4CCN3CC2CC(OC(=O)CC(C)=O)C1OC` (stereo unspecified) gave an activation of 7.14%. With `Cc1ccc2nc(/C(C#N)=C\c3ccc(N4CCOCC4)o3)[nH]c2c1` the activation was 44.2% (active). Compound `Cc1cc(C)cc(C(=O)NC(CC(N)=O)c2ccc(N3CCCCCC3)c([N+](=O)[O-])c2)c1` (stereo unspecified) has an activation of 3.03%. With `COc1ccc(C2(CNC(C)=O)CCCC2)cc1OC` the activation was 3.15%. `CN(C)c1ccc(C=C2SC(=S)NC2=O)cc1` was tested, and the activation was 11.7% (active). `CCOc1ccccc1N(CC(=O)Nc1ccc(OC)c(OC)c1)S(=O)(=O)c1ccccc1` showed an activation of 5.99%. `CCN(CC)c1ccc(/C=C/c2cc(-c3ccccc3)c3ccccc3n2)cc1` was tested, and the activation was 19.4% (active). `CCCCOc1[nH]c2nc(-c3ccco3)n(Cc3ccco3)c(=N)c2c1C#N` was tested, and the activation was 7.26%. `CCC(=O)Nc1ccc2c(c1)nc(CCN1CCN(C)CC1)n2C` was tested, and the activation was 56% (active). For `Cc1cc(S(=O)(=O)NC(C)C)ccc1OCC(=O)NCc1ccccc1`, the activation was 3.1%. For `O=C(NC1CCCCC1)C(c1ccc(F)cc1)N(Cc1ccccc1)C(=O)CN1C(=O)c2ccccc2S1(=O)=O` (stereo unspecified), the activation was 165% (active). With `CCCCCCc1cc2cc(-c3nnc(-c4ccccc4O)o3)c(=O)oc2cc1O` the activation was 14.4% (active). `COc1ccc2c(CC(=O)N[C@@H](Cc3c[nH]c4ccccc34)C(=O)O)cc(=O)oc2c1` was tested, and the activation was 16.7% (active). With `Cc1cc2nc(/C(C#N)=C\c3ccc(-c4ccccc4C(=O)O)o3)[nH]c2cc1C` the activation was 14.2% (active). With `CC1CCN(c2ccc(NC(=O)c3cccnc3)cc2)CC1` the activation was 19.8% (active). `N#C/C(=C(/O)COC(=O)c1ccccc1O)c1nc2ccccc2s1` showed an activation of 5.53%. Work on `O=C1NC(c2cccc([N+](=O)[O-])c2)Oc2ccccc21` (stereo unspecified) yielded an activation of 10.3%. `COc1cc(/C=C/c2sc3ccccc3[n+]2CCCS(=O)(=O)[O-])ccc1O` gave an activation of 7.82%. `CCCCN(Cc1ccccc1)S(=O)(=O)c1ccc2c(c1)n(C)c(=O)c(=O)n2C` was tested, and the activation was 2.32%. In the case of `Fc1ccc(-c2nc3ccncc3[nH]2)cc1`, the activation was 13% (active). `O=C(/C=C(O)/C=C/c1ccc(O)cc1)/C=C/c1ccc(O)cc1` was tested, and the activation was 10.7%. With `CN(C)c1ccc(/C=C/C(=O)c2ccccc2O)cc1` the activation was 6.07%. With `CC(CCc1ccc(O)cc1)NCCC(c1ccccc1)c1ccccc1` (stereo unspecified) the activation was 48.6% (active). For `O=C(NCc1cccc(C(F)(F)F)c1)c1cccc2c1C(=O)c1ccc(N3CCC(Cc4ccccc4)CC3)cc1S2(=O)=O`, the activation was 8.69%. In the case of `COc1cc(/C=C(\C#N)c2nc3ccccc3[nH]2)cc(OC)c1O`, the activation was 37.9% (active). With `O=C(Cn1cnc2ccccc2c1=O)c1ccc(Br)cc1` the activation was 424% (active). With `COC(=O)c1ccc(S(=O)(=O)N2CCC(O)CC2)n1C` the activation was 30.3% (active). For `Cc1ccc(NC(=O)Nc2ccc(F)cc2)cc1Cl`, the activation was 20.6% (active). With `CCCCCCCCOc1ccc(C2OC34CCCCC3C(C#N)(C#N)C2(C#N)C(=N)O4)cc1` (stereo unspecified) the activation was 17.2% (active). With `CCOc1ccc(Cn2c3ccc(OC)cc3c3nc4ccccc4nc32)cc1` the activation was 81.5% (active). Compound `Cc1csc(NS(=O)(=O)c2cccc([N+](=O)[O-])c2)n1` has an activation of 10.9%. `O=C(O)c1ccccc1-c1c2cc(I)c(=O)c(I)c-2oc2c(I)c(O)c(I)cc12` gave an activation of 5.23%. Work on `CC(C)c1nnc(N2C(=O)C(O)=C(C(=O)c3cccs3)C2c2ccccc2)s1` (stereo unspecified) yielded an activation of 7.93%. `CCN(CC)CCCC(C)n1c2nc(=O)[nH]c(=O)c-2nc2cc(Cl)ccc21` (stereo unspecified) was tested, and the activation was 7.49%. Work on `Nc1c(C(=O)Nc2ccccc2F)sc2nc(Cc3ccccc3)cc(C(F)(F)F)c12` yielded an activation of 7.05%. For `Cc1ccc(-c2nc(N)n(C(=O)c3cccnc3)n2)cc1`, the activation was 148% (active). With `O=C(O)CN1C(=O)c2cccc3c(Br)ccc1c23` the activation was 89% (active). Work on `COc1ccc(C)cc1NC(=O)CC1COc2ccccc2O1` (stereo unspecified) yielded an activation of 8.38%. For `C=CCn1c(SCC(=O)Nc2nccs2)nnc1-c1ccco1`, the activation was 7.96%. `CCOC(=O)C1CCCN(C(=O)C2c3ccccc3Oc3ccccc32)C1` (stereo unspecified) was tested, and the activation was -3.14%.

Source: PubChem BioAssay AID504383 (The Scripps Research Institute Molecular Screening Center, 2011)
